From paper PMC10921549 (Journal of Agricultural and Food Chemistry, 2024)
One block for each compound: values may come before it.

Legend:
[1] = test system: OR2W1; conditions: present study and ref 50; cited from earlier work
[2] = test system: ptOR8H1; experiment: HEK-293 cAMP luminescence assay, chimp ortholog ptOR8H1; format: cell-based, Pan troglodytes (chimpanzee); conditions: for response of chimp orthologue (concentration–response): ptOR8H1
In short: (§1)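 HEK-293 cells (37 °C, 5% CO2, 100% humidity; high-glucose DMEM, 10% FBS, 2 mM L-glutamine, penicillin/streptomycin) transiently express the OR ortholog with a GloSensor cAMP luciferase, and luminescence is read after odorant application. Basal signal is subtracted, data are normalized to a reference odorant–receptor maximum, and mock is subtracted. EC50 comes from a Hill fit weighted by 0.1/SD, with slope ≤2.9. Results are mean ± SD; surface expression is checked by flow cytometry.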

[3] = molecular target: T1, OR8H1 (Homo sapiens, UniProt Q8NGG4); experiment: HEK-293 cell-based cAMP luminescence; conditions: for KFO library screening response of OR8H1 (2σ-threshold): each KFO 300 μmol/L, normalized to OR8H1 response to 30 μmol/L TDN; for agonist validation by concentration–response relation on OR8H1: human OR8H1
T1 sequence (Q8NGG4 1-311): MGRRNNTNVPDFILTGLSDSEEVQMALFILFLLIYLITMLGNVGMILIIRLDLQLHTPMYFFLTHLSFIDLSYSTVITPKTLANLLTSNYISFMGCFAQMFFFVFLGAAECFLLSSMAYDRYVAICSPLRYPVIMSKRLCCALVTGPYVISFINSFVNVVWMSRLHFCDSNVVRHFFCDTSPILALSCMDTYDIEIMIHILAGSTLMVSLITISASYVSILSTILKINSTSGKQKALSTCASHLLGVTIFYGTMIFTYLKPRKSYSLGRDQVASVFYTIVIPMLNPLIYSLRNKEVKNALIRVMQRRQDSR
In short: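 In HEK-293 cells expressing recombinant human OR8H1 with GloSensor cAMP luciferase, each of 180 GC-pure food odorants is applied at 300 μmol/L (n = 1, triplicate). After basal subtraction, mock is subtracted and responses are normalized to the 30 μmol/L reference agonist signal; the hit threshold is 2σ. For concentration–response, EC50 comes from a nonlinear Hill fit (slope ≤2.9, weighted by 0.1/SD). Results are mean ± SD.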

[4] = test system: ecOR8H1; experiment: HEK-293 cAMP luminescence assay, horse ortholog ecOR8H1; format: cell-based, Equus caballus (horse)
In short: as §1

[5] = test system: 386 human OR types and 380 of their most frequent variants; experiment: Screening of TDN against OR library of 766 cDNAs; format: cell-based; conditions: 100 μmol/L TDN, 766 OR cDNAs
[6] = cited from earlier work

Compound: CC(C)c1ccc(C=O)cc1 [Compound 7, 4-Propan-2-ylbenzaldehyde]
activation of OR2W1 [1]: did not activate
response of chimp orthologue (concentration–response) [2]: responded
EC50 [3]: 92 ± 11.7 µM

Compound: Cc1ccc2c(c1)C=CCC2(C)C [TDN, 1,1,6-trimethyl-1,2-dihydronaphthalene]
response of horse orthologue to TDN [4]: nonresponding
receptor activation above 3σ-threshold in OR library screening [5]: exclusively activated a single OR above a 3σ-threshold: OR8H1
EC50 ([2]; chimp ptOR8H1 in HEK-293, n = 3): 37.8 ± 29.1 µM
response of chimp orthologue (concentration–response) [2]: responded
efficacy lower than at the human receptor ([2]; ptOR8H1 versus human OR8H1): ~7 fold
odor (detection) threshold in Riesling wine ([6]; Riesling wine): 2.3 µg/L
odor threshold, originally reported [6]: 20 µg/L
detection threshold ([6]; spiked model wine): 2 µg/L
EC50 [3]: 32 ± 6.09 µM

Compound: C=C(C)[C@@H]1CC=C(C)C(=O)C1 [Compound 6, (5R)-2-methyl-5-prop-1-en-2-ylcyclohex-2-en-1-one]
EC50 [3]: 193 ± 9.52 µM
KFO library screening response of OR8H1 (2σ-threshold) [3]: false-negative responder
agonist validation by concentration–response relation on OR8H1 [3]: agonist of OR8H1

Compound: C=CCc1ccc(OC)c(OC)c1 [Compound 2, 1,2-dimethoxy-4-prop-2-enylbenzene]
activation of OR2W1 [1]: did not activate
EC50 [3]: 114 ± 20.1 µM

Compound: COc1nccnc1C(C)C [Compound 3, 2-methoxy-3-propan-2-ylpyrazine]
EC50 [3]: 147 ± 8.64 µM

Compound: CCCc1ccc(O)c(OC)c1 [Compound 5, 2-methoxy-4-propylphenol]
odor threshold (OT in water/EtOH (60/40)) ([6]; water/EtOH (60/40)): 1.9 ^b[35] μg/kg

Compound: CC1=CCC(C(C)(C)S)CC1 (stereo not drawn) [Compound 8, 2-(4-methylcyclohex-3-en-1-yl)propane-2-thiol]
response of chimp orthologue (concentration–response) [2]: responded
EC50 [3]: 206 ± 80.8 µM

Second part, the compound after the results:

EC50 [3]: 336 ± 74.9 µM
Compound: C=C(C)c1ccc(C)cc1 [Compound 1, 1-methyl-4-(prop-1-en-2-yl)benzene]

KFO library screening response of OR8H1 (2σ-threshold) [3]: did not activate OR8H1
Compound: CC(=O)OCCc1ccccc1 [2-phenylethyl acetate]

agonist validation by concentration–response relation on OR8H1 [3]: agonist for OR8H1
Compound: CC(=O)c1ccc2ccccc2c1 [2-acetylnaphthalene]
